Common to all, as to type: functional
In assay [1] the test system is Mycobacterium avium. Description: Antimycobacterial activity against Mycobacterium avium My 330/88 after 21 days by micromethod. The conditions noted are these: My 330/88, 504 h.
In assay [2] the test system is Mycobacterium tuberculosis. The assay can be described thus: Antimycobacterial activity against Mycobacterium tuberculosis My 331/88 after 21 days by micromethod. The conditions noted are these: My 331/88, 504 h. In outline: (§1)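 MIC by micromethod at 37 °C, read after 14 and 21 days. Inocula were M. tuberculosis My 331/88 at 10^-3 dilution and M. avium My 330/88 at 10^-5 dilution. Compounds added in DMSO across 1000, 500, 250, 125, 62.5, 32, 16, 8, 4, 2, 1 and 0.5; isoniazid standard in sterile water. MIC taken as the lowest concentration inhibiting growth.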

The test system of assay [3] is Mycobacterium kansasii. The assay can be described thus: Antimycobacterial activity against Mycobacterium kansasii My 235/80 after 21 days by micromethod. The conditions noted are these: My 235/80, 504 h.
The subject of assay [4] is Mycobacterium kansasii. The assay can be described thus: Antimycobacterial activity against Mycobacterium kansasii My 235/80 after 14 days by micromethod. The conditions noted are these: My 235/80, 336 h.
Assay [5] concerns Mycobacterium avium. Description: Antimycobacterial activity against Mycobacterium avium My 330/88 after 14 days by micromethod. The conditions noted are these: My 330/88, 336 h.
In assay [6] the test system is Mycobacterium tuberculosis. Description: Antimycobacterial activity against Mycobacterium tuberculosis My 331/88 after 14 days by micromethod. As to conditions: My 331/88, 336 h. The gist of the method: as §1
In assay [7] the test system is Mycobacterium kansasii. Description: Antimycobacterial activity against Mycobacterium kansasii My 6509/96 clinical isolate after 14 days by micromethod. The conditions noted are these: My 6509/96, 336 h.
Assay [8] concerns Mycobacterium kansasii. The assay can be described thus: Antimycobacterial activity against Mycobacterium kansasii My 235/80 after 7 days by micromethod. The conditions noted are these: My 235/80, 168 h.
Assay [9] has as its system Mycobacterium kansasii. The assay can be described thus: Antimycobacterial activity against Mycobacterium kansasii My 6509/96 clinical isolate after 21 days by micromethod. As to conditions: My 6509/96, 504 h.
Assay [10] deals with Mycobacterium kansasii. The assay can be described thus: Antimycobacterial activity against Mycobacterium kansasii My 6509/96 clinical isolate after 7 days by micromethod. The conditions noted are these: My 6509/96, 168 h.

In brackets after ≈: the same amount, converted by molar mass.

`O=C(Nc1cccc([N+](=O)[O-])c1)c1ccc(Cl)cc1O`: the MIC in the assay on Mycobacterium avium [1] is 16 µM (≈ 4.68 µg/mL); in [2], 8 µM (≈ 2.34 µg/mL); with Mycobacterium kansasii [3], 16 µM (≈ 4.68 µg/mL); with Mycobacterium kansasii [4] it was 16 µM (≈ 4.68 µg/mL); in the assay on Mycobacterium avium [5], 16 µM (≈ 4.68 µg/mL); in assay [6], 8 µM (≈ 2.34 µg/mL).

Regarding `COc1cc(Cl)ccc1C(=O)Nc1ccc(Cl)cc1`, the MIC against Mycobacterium kansasii [7] was 16 µM (≈ 4.74 µg/mL); against Mycobacterium kansasii [8] it was 8 µM (≈ 2.37 µg/mL); in the assay with Mycobacterium avium [1], 32 µM (≈ 9.48 µg/mL); against Mycobacterium kansasii [9] it was 62.5 µM (≈ 18.5 µg/mL); in assay [2] it was 125 µM (≈ 37 µg/mL); in the assay on Mycobacterium kansasii [3] it was 62.5 µM (≈ 18.5 µg/mL). Moreover, the minimal inhibitory concentration (MIC) is 8 µM (≈ 2.37 µg/mL) with Mycobacterium kansasii [10], 16 µM (≈ 4.74 µg/mL) with Mycobacterium kansasii [4], 8 µM (≈ 2.37 µg/mL) with Mycobacterium avium [5] and 125 µM (≈ 37 µg/mL) in assay [6].

As to `O=C(Nc1ccc(Cl)c(Cl)c1)c1ccc(Cl)cc1O`, the MIC in the assay on Mycobacterium avium [1] worked out at 16 µM (≈ 5.07 µg/mL); in assay [2], 4 µM (≈ 1.27 µg/mL); with Mycobacterium kansasii [3] it was 8 µM (≈ 2.53 µg/mL); in the assay on Mycobacterium kansasii [4] it was 8 µM (≈ 2.53 µg/mL); in the assay on Mycobacterium avium [5], 16 µM (≈ 5.07 µg/mL); in assay [6], 4 µM (≈ 1.27 µg/mL).

Turning to `COc1ccc(Cl)cc1C(=O)Nc1cccc([N+](=O)[O-])c1`, the minimum inhibitory concentration (MIC) against Mycobacterium kansasii [7] came to 125 µM (≈ 38.3 µg/mL); in the assay on Mycobacterium kansasii [8], 125 µM (≈ 38.3 µg/mL); in the assay on Mycobacterium avium [1] it was 250 µM (≈ 76.7 µg/mL); in the assay on Mycobacterium kansasii [9], 125 µM (≈ 38.3 µg/mL); in [2], 125 µM (≈ 38.3 µg/mL); against Mycobacterium kansasii [3], 125 µM (≈ 38.3 µg/mL). Besides, the MIC came out at 125 µM (≈ 38.3 µg/mL) in the assay on Mycobacterium kansasii [10], 125 µM (≈ 38.3 µg/mL) against Mycobacterium kansasii [4], 250 µM (≈ 76.7 µg/mL) with Mycobacterium avium [5] and 125 µM (≈ 38.3 µg/mL) in [6].

Consider `O=C(Nc1ccc(C(F)(F)F)cc1)c1cc(Cl)ccc1O`, for which the MIC in the assay on Mycobacterium avium [1] was 8 µM (≈ 2.53 µg/mL); in assay [2] it was 2 µM (≈ 0.631 µg/mL); against Mycobacterium kansasii [3] it was 1 µM (≈ 0.316 µg/mL); in the assay on Mycobacterium kansasii [4], 1 µM (≈ 0.316 µg/mL); with Mycobacterium avium [5], 8 µM (≈ 2.53 µg/mL); in [6] it was 2 µM (≈ 0.631 µg/mL).

Take `O=C(Nc1ccc(Br)cc1)c1cc(Cl)ccc1O`: the minimal inhibitory concentration (MIC) in the assay with Mycobacterium avium [1] amounted to 8 µM (≈ 2.61 µg/mL); in assay [2] it was 16 µM (≈ 5.23 µg/mL); against Mycobacterium kansasii [3], 4 µM (≈ 1.31 µg/mL); in the assay on Mycobacterium kansasii [4], 4 µM (≈ 1.31 µg/mL); in the assay on Mycobacterium avium [5] it was 8 µM (≈ 2.61 µg/mL); in assay [6], 8 µM (≈ 2.61 µg/mL).

On to `O=C(Nc1cccc(Cl)c1)c1cc(Cl)ccc1O`, for which the minimal inhibitory concentration (MIC) against Mycobacterium avium [1] is 16 µM (≈ 4.51 µg/mL); in assay [2], 8 µM (≈ 2.26 µg/mL); in the assay on Mycobacterium kansasii [3], 8 µM (≈ 2.26 µg/mL); with Mycobacterium kansasii [4] it was 4 µM (≈ 1.13 µg/mL); with Mycobacterium avium [5] it was 8 µM (≈ 2.26 µg/mL); in [6], 4 µM (≈ 1.13 µg/mL).

Consider `COc1cc(Cl)ccc1C(=S)Nc1ccc([N+](=O)[O-])cc1`, for which the MIC in the assay with Mycobacterium kansasii [7] came to 16 µM (≈ 5.16 µg/mL); against Mycobacterium kansasii [8], 16 µM (≈ 5.16 µg/mL); against Mycobacterium avium [1], 16 µM (≈ 5.16 µg/mL); against Mycobacterium kansasii [9], 32 µM (≈ 10.3 µg/mL); in [2] it was 32 µM (≈ 10.3 µg/mL); against Mycobacterium kansasii [3], 32 µM (≈ 10.3 µg/mL). Further, the MIC with Mycobacterium kansasii [10] is 16 µM (≈ 5.16 µg/mL); in the assay with Mycobacterium kansasii [4], 32 µM (≈ 10.3 µg/mL); with Mycobacterium avium [5] it was 16 µM (≈ 5.16 µg/mL); in assay [6] it was 8 µM (≈ 2.58 µg/mL).

As for `COc1ccc(Cl)cc1C(=S)Nc1ccc(Cl)cc1`, the MIC worked out at 16 µM (≈ 5 µg/mL) with Mycobacterium kansasii [7]; 8 µM (≈ 2.5 µg/mL) against Mycobacterium kansasii [8]; 32 µM (≈ 9.99 µg/mL) in the assay on Mycobacterium avium [1]; 32 µM (≈ 9.99 µg/mL) in the assay with Mycobacterium kansasii [9]; 16 µM (≈ 5 µg/mL) in [2]; 62.5 µM (≈ 19.5 µg/mL) in the assay with Mycobacterium kansasii [3]. Besides, the minimum inhibitory concentration (MIC) against Mycobacterium kansasii [10] stood at 16 µM (≈ 5 µg/mL); with Mycobacterium kansasii [4], 32 µM (≈ 9.99 µg/mL); in the assay on Mycobacterium avium [5], 32 µM (≈ 9.99 µg/mL); in [6], 16 µM (≈ 5 µg/mL).

Regarding `O=C(Nc1ccc(Cl)cc1)c1cc(Cl)ccc1O`, the MIC in the assay on Mycobacterium avium [1] worked out at 8 µM (≈ 2.26 µg/mL); in assay [2] it was 4 µM (≈ 1.13 µg/mL); against Mycobacterium kansasii [3], 8 µM (≈ 2.26 µg/mL); in the assay with Mycobacterium kansasii [4], 8 µM (≈ 2.26 µg/mL); in the assay with Mycobacterium avium [5] it was 8 µM (≈ 2.26 µg/mL); in assay [6], 4 µM (≈ 1.13 µg/mL).

For the molecule `O=C(Nc1cccc([N+](=O)[O-])c1)c1cc(Cl)ccc1O`, the MIC against Mycobacterium avium [1] was determined as 16 µM (≈ 4.68 µg/mL); in assay [2], 8 µM (≈ 2.34 µg/mL); in the assay with Mycobacterium kansasii [3], 8 µM (≈ 2.34 µg/mL); in the assay on Mycobacterium kansasii [4], 8 µM (≈ 2.34 µg/mL); against Mycobacterium avium [5] it was 16 µM (≈ 4.68 µg/mL); in [6], 8 µM (≈ 2.34 µg/mL).

Regarding `O=C(Nc1ccc(Cl)c(Cl)c1)c1cc(Cl)ccc1O`, the MIC in the assay with Mycobacterium avium [1] was found to be 16 µM (≈ 5.07 µg/mL); in [2] it was 8 µM (≈ 2.53 µg/mL); in the assay on Mycobacterium kansasii [3], 4 µM (≈ 1.27 µg/mL); against Mycobacterium kansasii [4] it was 4 µM (≈ 1.27 µg/mL); against Mycobacterium avium [5] it was 16 µM (≈ 5.07 µg/mL); in assay [6], 4 µM (≈ 1.27 µg/mL).

Turning to `O=C(Nc1ccc(Br)cc1)c1ccc(Cl)cc1O`, the MIC is 16 µM (≈ 5.23 µg/mL) in the assay with Mycobacterium avium [1]; 4 µM (≈ 1.31 µg/mL) in assay [2]; 4 µM (≈ 1.31 µg/mL) against Mycobacterium kansasii [3]; 4 µM (≈ 1.31 µg/mL) with Mycobacterium kansasii [4]; 16 µM (≈ 5.23 µg/mL) against Mycobacterium avium [5]; 4 µM (≈ 1.31 µg/mL) in [6].

As usually defined, the MIC is the lowest concentration that inhibits growth of the organism. Read a high MIC as a need for much substance.
